Calls of active or inactive are those of the source. The calls are words filed in the database; no cut-off is given here.
Tests used:
NCI-H1975 [1] = assay: Antiproliferative activity against human NCI-H1975 cells harboring EGFR L858R/T790M mutant assessed as inhibition of colony formation after 9 days by crystal violet staining; type: functional, cell-based
Method in brief: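 H1975 cells seeded at 500 cells per 6-cm dish and grown 24 h, then treated at 0.1 to 10 nM. Medium with compound replaced every 3 days. After 9 days, fixed with 4% formaldehyde and stained with 0.2% crystal violet.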

[2] = target: T1, Epidermal growth factor receptor (Homo sapiens, UniProt P00533); assay: Inhibition of EGFR after 1.5 hr by FRET assay
[3] = target: Cytoplasmic tyrosine-protein kinase BMX (Homo sapiens) (UniProt P51813); assay: Binding affinity to BMX
Method in brief: (§1)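 Ambit KINOMEscan binding assay. Binding for 1 h at r.t. Unbound kinase captured on immobilized affinity ligand and quantified by qPCR.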

[4] = target: T2, Epidermal growth factor receptor (Homo sapiens, UniProt P00533, L861Q); assay: Inhibition of EGFR L861Q mutant after 1.5 hr by FRET assay; type: protein assay
[5] = target: T3, Epidermal growth factor receptor (Homo sapiens, UniProt P00533, T790M); assay: Inhibition of EGFR T790M mutant after 1.5 hr by FRET assay; type: protein assay
NCI-H1975 [6] = assay: Induction of Cell cycle arrest in human NCI-H1975 cells harboring EGFR L858R/T790M mutant assessed as G1 phase cells after 24 hrs by flow cytometry assay; type: functional, cell-based
Method in brief: (§2)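 Cells in six-well plates serum-starved 24 h to synchronize in G0−G1, then treated at indicated concentrations for 24 h. Lightly trypsinized and cell-cycle distribution analysed by flow cytometry.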

[7] = target: Mitogen-activated protein kinase kinase kinase 15 (Homo sapiens) (UniProt Q6ZN16); assay: Binding affinity to MAP3K15; method in brief: as §1
NCI-H1975 [8] = assay: Induction of apoptosis in human NCI-H1975 cells harboring EGFR L858R/T790M mutant after 48 hrs by flow cytometry assay
[9] = Cytotoxicity against human HLF1 cells after 72 hrs by MTS assay; type: cell-based; conditions: hlf1, 72 h
Method in brief: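 MTS proliferation read-out at 490 nm after 72 h exposure, cell number set to give absorbance 1.3−2.2. Six concentrations, 0.1 nM to 10 μM, at least six parallels each, repeated at least four times. IC50 from nonlinear sigmoidal dose−response fit.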

[10] = target: Activated CDC42 kinase 1 (Homo sapiens) (UniProt Q07912); assay: Binding affinity to TNK2; method in brief: as §1
[11] = target: Tyrosine-protein kinase JAK3 (Homo sapiens) (UniProt P52333); assay: Binding affinity to JAK3; method in brief: as §1
[12] = target: Platelet-derived growth factor receptor beta (Homo sapiens) (UniProt P09619); assay: Binding affinity to PDGFRbeta; method in brief: as §1
A549 = assay: Antiproliferative activity against human A549 cells expressing wild type EGFR coexpressing k-Ras mutant after 72 hrs by MTS assay; conditions: A549, 72 h
HCC827 [13] = assay: Induction of apoptosis in human HCC827 cells harboring EGFR del E746-A750 mutant after 48 hrs by flow cytometry assay
[14] = target: T4, Epidermal growth factor receptor (Homo sapiens, UniProt P00533, L858R); assay: Inhibition of EGFR L858R mutant after 1.5 hr by FRET assay; type: protein assay
HCC827 [15] = assay: Induction of Cell cycle arrest in human HCC827 cells harboring EGFR del E746-A750 mutant assessed as G1 phase cells after 24 hrs by flow cytometry assay; type: functional, cell-based; method in brief: as §2
[16] = target: Tyrosine-protein kinase Tec (Homo sapiens) (UniProt P42680); assay: Binding affinity to TEC; method in brief: as §1
[17] = target: Tyrosine-protein kinase Lck (Homo sapiens) (UniProt P06239); assay: Binding affinity to LCK; method in brief: as §1
[18] = tested on: Mast/stem cell growth factor receptor Kit (Homo sapiens), P10721 [V559D]; assay: Binding affinity to KIT V559D mutant; method in brief: as §1
[19] = Antiproliferative activity against human HL7702 cells expressing wilt type EGFR after 72 hrs by MTS assay; conditions: L02, 72 h
[20] = target: T5, Epidermal growth factor receptor (Homo sapiens, UniProt P00533, L858R/T790M); assay: Inhibition of EGFR L858R/T790M mutant after 1.5 hr by FRET assay; type: protein assay
cells = conditions: Homo sapiens, HCC827, 72 h
A-431 = assay: Antiproliferative activity against human A431 cells overexpressing EGFR after 72 hrs by MTS assay; conditions: A-431, 72 h
NCI-H1975 [21] = assay: cells; conditions: Homo sapiens, NCI-H1975, 72 h
[22] = target: T3, Epidermal growth factor receptor; assay: Binding affinity to EGFR T790M mutant
[23] = target: T2, Epidermal growth factor receptor; assay: Binding affinity to EGFR L861Q mutant
[24] = target: T5, Epidermal growth factor receptor; assay: Binding affinity to EGFR L858R/T790M mutant
[25] = target: T1, Epidermal growth factor receptor; assay: Binding affinity to EGFR
[26] = target: T4, Epidermal growth factor receptor; assay: Binding affinity to EGFR L858R mutant

T5 sequence (P00533 25-1210 T790M/L858R limits assumed): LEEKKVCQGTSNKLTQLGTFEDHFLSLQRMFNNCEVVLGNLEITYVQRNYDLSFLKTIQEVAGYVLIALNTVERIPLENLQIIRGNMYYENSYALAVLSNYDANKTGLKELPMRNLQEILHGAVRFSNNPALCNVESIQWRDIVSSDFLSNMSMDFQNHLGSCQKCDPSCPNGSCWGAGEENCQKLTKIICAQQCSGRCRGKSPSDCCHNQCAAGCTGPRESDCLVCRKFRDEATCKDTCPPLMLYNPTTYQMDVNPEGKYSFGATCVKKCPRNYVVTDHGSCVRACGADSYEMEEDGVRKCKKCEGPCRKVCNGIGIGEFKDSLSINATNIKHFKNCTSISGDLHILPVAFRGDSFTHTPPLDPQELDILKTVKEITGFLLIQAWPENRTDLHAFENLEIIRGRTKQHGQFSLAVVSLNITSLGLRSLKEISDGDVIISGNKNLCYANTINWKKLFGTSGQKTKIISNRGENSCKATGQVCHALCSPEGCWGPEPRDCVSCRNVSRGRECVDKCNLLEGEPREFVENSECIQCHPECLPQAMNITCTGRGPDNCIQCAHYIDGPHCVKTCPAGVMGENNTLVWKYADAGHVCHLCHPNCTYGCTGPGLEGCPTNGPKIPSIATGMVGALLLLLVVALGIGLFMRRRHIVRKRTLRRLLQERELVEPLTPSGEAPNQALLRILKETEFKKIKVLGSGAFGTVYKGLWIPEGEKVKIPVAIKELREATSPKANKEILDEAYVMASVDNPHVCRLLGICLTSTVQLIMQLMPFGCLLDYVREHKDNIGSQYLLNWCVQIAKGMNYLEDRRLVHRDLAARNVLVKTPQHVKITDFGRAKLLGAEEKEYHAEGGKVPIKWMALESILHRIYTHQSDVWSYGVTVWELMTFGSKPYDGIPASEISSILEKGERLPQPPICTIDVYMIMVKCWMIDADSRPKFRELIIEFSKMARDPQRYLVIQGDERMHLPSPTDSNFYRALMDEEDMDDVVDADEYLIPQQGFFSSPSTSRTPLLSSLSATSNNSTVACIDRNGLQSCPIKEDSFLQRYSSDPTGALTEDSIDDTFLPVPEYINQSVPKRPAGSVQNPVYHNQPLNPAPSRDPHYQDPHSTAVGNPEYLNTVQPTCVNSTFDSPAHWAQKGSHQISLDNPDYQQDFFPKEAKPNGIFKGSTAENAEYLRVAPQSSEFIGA
T1 sequence (P00533 whole entry): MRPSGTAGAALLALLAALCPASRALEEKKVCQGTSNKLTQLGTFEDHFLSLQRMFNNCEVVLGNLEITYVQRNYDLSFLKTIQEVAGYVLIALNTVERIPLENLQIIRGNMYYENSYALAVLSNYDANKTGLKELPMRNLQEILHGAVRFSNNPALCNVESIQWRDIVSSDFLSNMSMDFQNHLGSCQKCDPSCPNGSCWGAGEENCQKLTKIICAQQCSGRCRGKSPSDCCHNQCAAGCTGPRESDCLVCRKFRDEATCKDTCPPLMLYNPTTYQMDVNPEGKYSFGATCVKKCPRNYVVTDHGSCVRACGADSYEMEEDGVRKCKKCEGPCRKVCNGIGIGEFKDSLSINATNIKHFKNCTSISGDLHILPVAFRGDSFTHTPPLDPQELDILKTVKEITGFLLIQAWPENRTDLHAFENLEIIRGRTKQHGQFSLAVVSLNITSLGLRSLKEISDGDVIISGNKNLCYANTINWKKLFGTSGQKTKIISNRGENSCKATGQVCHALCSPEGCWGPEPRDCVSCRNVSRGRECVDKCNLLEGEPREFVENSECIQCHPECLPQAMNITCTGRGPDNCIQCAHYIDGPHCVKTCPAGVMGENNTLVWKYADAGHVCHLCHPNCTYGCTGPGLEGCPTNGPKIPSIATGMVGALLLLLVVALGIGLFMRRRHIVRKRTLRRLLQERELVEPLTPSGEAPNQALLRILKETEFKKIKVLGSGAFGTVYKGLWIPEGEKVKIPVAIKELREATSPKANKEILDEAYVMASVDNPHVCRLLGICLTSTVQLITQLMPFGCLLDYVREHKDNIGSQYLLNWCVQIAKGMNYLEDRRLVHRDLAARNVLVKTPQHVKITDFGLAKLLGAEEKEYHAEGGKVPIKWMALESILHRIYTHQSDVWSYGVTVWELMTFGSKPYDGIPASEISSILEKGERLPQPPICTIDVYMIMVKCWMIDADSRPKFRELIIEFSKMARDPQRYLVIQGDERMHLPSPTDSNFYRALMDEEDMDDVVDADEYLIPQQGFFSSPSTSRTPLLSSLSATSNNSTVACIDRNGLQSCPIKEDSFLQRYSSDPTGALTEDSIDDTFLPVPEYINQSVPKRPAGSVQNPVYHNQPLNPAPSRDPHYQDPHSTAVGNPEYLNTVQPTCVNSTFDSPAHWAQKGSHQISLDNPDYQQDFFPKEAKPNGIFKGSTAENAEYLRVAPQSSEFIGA
T2 sequence (P00533 25-1210 L861Q limits assumed): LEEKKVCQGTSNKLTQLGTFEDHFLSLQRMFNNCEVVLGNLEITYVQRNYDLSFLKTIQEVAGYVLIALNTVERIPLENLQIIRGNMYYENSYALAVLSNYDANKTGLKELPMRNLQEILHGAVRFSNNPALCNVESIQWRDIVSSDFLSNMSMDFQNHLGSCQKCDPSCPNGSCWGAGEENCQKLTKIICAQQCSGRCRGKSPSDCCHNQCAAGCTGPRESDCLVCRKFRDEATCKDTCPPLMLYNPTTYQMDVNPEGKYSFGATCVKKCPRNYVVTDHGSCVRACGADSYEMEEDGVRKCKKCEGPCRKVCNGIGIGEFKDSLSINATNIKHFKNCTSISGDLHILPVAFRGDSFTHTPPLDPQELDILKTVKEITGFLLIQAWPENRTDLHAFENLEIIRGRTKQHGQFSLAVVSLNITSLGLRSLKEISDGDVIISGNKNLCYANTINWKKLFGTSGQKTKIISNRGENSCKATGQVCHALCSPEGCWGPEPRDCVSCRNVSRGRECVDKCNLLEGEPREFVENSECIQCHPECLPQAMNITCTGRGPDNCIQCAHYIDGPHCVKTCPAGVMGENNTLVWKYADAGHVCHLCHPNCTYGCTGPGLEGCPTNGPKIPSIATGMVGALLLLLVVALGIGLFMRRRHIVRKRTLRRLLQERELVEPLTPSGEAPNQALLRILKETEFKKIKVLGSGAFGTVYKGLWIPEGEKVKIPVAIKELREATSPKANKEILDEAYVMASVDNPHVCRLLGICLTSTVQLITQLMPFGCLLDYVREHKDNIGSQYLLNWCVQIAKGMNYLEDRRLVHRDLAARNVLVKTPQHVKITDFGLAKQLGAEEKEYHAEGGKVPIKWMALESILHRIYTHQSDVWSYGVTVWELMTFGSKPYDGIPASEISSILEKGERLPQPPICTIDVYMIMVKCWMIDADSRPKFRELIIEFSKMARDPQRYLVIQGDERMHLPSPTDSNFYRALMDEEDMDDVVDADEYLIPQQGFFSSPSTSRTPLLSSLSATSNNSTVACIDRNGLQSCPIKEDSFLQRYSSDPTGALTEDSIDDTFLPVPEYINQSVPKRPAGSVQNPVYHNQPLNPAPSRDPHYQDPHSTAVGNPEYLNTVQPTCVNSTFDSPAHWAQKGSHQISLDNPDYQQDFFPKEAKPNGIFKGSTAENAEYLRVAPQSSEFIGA
T4 sequence (P00533 25-1210 L858R limits assumed): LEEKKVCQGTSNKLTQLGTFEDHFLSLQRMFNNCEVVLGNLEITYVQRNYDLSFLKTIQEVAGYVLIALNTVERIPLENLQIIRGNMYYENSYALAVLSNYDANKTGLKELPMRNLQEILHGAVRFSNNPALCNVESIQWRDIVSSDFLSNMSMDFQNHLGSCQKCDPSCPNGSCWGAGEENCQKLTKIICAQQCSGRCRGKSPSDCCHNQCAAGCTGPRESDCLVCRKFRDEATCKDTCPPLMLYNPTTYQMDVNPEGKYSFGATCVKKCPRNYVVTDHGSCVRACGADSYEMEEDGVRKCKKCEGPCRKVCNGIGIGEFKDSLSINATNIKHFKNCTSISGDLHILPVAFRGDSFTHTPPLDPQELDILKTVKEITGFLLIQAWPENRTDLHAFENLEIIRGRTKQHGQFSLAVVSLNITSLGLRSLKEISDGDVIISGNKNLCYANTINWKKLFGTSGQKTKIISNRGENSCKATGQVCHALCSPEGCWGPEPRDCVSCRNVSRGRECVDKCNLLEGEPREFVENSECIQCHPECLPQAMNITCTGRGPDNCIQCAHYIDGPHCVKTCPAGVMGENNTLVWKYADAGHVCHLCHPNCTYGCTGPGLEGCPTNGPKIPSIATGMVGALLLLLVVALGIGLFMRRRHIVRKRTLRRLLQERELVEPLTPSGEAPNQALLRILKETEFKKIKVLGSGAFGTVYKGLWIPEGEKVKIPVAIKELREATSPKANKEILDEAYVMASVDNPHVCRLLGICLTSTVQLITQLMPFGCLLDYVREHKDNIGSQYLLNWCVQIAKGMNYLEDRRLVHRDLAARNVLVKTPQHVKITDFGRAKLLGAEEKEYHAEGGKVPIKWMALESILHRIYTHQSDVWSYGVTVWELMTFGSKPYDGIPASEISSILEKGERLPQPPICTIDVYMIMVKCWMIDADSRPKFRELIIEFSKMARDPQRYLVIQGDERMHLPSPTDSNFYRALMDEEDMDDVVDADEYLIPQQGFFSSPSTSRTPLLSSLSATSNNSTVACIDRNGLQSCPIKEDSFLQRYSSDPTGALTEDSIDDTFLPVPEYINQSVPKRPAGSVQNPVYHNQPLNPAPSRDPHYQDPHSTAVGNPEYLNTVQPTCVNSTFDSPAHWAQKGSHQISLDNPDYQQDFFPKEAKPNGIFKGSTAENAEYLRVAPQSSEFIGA

| Compound | IC50 [2] [nM] | IC50 [4] [nM] | IC50 [5] [nM] | IC50 (A549) [µM] | IC50 [14] [nM] | IC50 [19] [µM] | IC50 [20] [nM] | IC50 (cells) [nM] | IC50 (A-431) [nM] | IC50 (NCI-H1975 [21]) [nM] | also measured |
| --- | --- | --- | --- | --- | --- | --- | --- | --- | --- | --- | --- |
| C=CC(=O)Nc1cccc(N2C(=O)N(c3ccccc3)Cc3cnc(Nc4ccc(N5CCN(C)CC5)cc4OC)nc32)c1 | 0.3 | 0.93 | 0.51 | 2.8 | 0.46 | 4.02 | 0.98 |  |  |  | inhibition (NCI-H1975 [1]): Dose-dependent effect; Activity [3]: Active; Activity (NCI-H1975 [6]): Active; Activity [7]: Active; Activity (NCI-H1975 [8]): Active; Activity [9]: Non-toxic; Activity [10]: Active; Activity [11]: Active; Activity [12]: Active; Activity (HCC827 [13]): Active; Activity (HCC827 [15]): Active; Activity [16]: Active; Activity [17]: Active; Activity [18]: Active |
| C=CC(=O)Nc1cccc(N2C(=O)N(c3ccc(-c4ccccc4)cc3)Cc3cnc(Nc4ccc(N5CCN(C)CC5)cc4OC)nc32)c1 | 1.41 | 3.43 | 5.24 | 2.27 | 1.67 | 3.69 | 4.64 |  |  |  |  |
| C=CC(=O)Nc1cccc(N2C(=O)N(C)Cc3cnc(Nc4ccccc4)nc32)c1 | 6.95 | 12.1 | 45.7 | 18 | 10.9 | > 10 | 28.3 | 44 | 6900 | 170 |  |
| C=CC(=O)Nc1cc2c(Nc3ccc(F)c(Cl)c3)ncnc2cc1OCCCN1CCOCC1 [CANERTINIB] |  |  |  |  |  |  |  | 1 |  |  |  |
| C=CC(=O)Nc1cccc(N2C(=O)N(C)Cc3cnc(Nc4ccc(N5CCCN(C)CC5)cc4OC)nc32)c1 | 1.47 | 2.75 | 11 | > 20 | 2.11 | > 10 | 5.17 | 73 | 2150 | 720 |  |
| C=CC(=O)Nc1cccc(N2C(=O)N(C)Cc3cnc(Nc4ccc(N5CCCCC5)cc4OC)nc32)c1 | 29.5 | 15.4 | 95.7 | 12 | 10.4 | > 10 | 36.4 | 170 | 5060 | 610 |  |
| C=CC(=O)Nc1cccc(Oc2nc(Nc3ccc(N4CCN(C)CC4)cc3OC)ncc2Cl)c1 |  |  |  | 5.31 |  | 2.73 |  | 7 | 1390 | 48 |  |
| C=CC(=O)Nc1cccc(N2C(=O)N(c3ccc(OCc4ccccc4)cc3)Cc3cnc(Nc4ccc(N5CCN(C)CC5)cc4OC)nc32)c1 | 1.67 | 2.56 | 2.43 | 2.47 | 2.42 | 2.79 | 6.31 |  |  |  |  |
| C=CC(=O)Nc1cccc(N2C(=O)N(C)Cc3cnc(Nc4ccc(N5CCN(C)CC5)cc4F)nc32)c1 | > 1000 | > 1000 | > 1000 | 11.1 | > 1000 | 7.18 | > 1000 | 5010 | > 10000 | 8460 |  |
| C=CC(=O)Nc1cccc(N2C(=O)N(C)Cc3cnc(Nc4ccc(N5CCC(N(C)C)CC5)cc4OC)nc32)c1 | 3.52 | 2.83 | 9.52 | 14.5 | 2.41 | > 10 | 5.2 | 150 | 1390 | 530 |  |
| C=CC(=O)Nc1cccc(N2C(=O)N(C)Cc3cnc(Nc4ccc(N(C)C)cc4OC)nc32)c1 | 4.99 | 6.22 | 24.9 | > 20 | 4.95 | > 10 | 11.5 | 740 | 5620 | 540 |  |
| C=CC(=O)Nc1cccc(N2C(=O)N(C)Cc3cnc(Nc4ccc(N5CCN(C)CC5)cc4)nc32)c1 | 0.43 | 0.56 | 1.66 | 11.3 | 0.53 | 7.56 | 1.19 | 14 | 550 | 45 |  |
| COc1cc(N2CCN(C)CC2)ccc1Nc1ncc2c(n1)N(c1cccc(N)c1)C(=O)N(C)C2 | > 1000 | > 1000 | > 1000 | 11.2 | > 1000 | > 10 | > 1000 | 4890 | > 10000 | > 20000 |  |
| C=CC(=O)Nc1cccc(N2C(=O)N(C)Cc3cnc(Nc4ccc(N5CCN(C)CC5)cc4C)nc32)c1 | 1.95 | 1.31 | 9.37 | 11.9 | 1.21 | > 10 | 4.18 | 31 | 990 | 200 |  |
| C=CC(=O)Nc1cccc(N2C(=O)N(C)Cc3cnc(Nc4ccc(N5CCOCC5)cc4OC)nc32)c1 | 16.4 | 12.7 | 60.3 | 10.5 | 10.3 | > 10 | 28.9 | 130 | > 10000 | 150 |  |
| C=CC(=O)Nc1cccc(N2C(=O)N(C(C)C)Cc3cnc(Nc4ccc(N5CCN(C)CC5)cc4OC)nc32)c1 | 0.38 | 0.46 |  | 8.42 | 0.45 | > 10 | 4.42 | 4 | 820 | 58 |  |
| C=CC(=O)Nc1cccc(N2C(=O)N(C)Cc3cnc(Nc4ccc(N5CCN(C)CC5)cc4OCC)nc32)c1 | 4.41 | 3.02 | 12.7 | 10.3 | 2.68 | > 10 | 7.1 | 14 | 1080 | 103 |  |
| C=CC(=O)Nc1cccc(N2C(=O)N(C)Cc3cnc(Nc4ccc(N5CCN(C)CC5)cc4OC)nc32)c1 | 1.16 | 1.21 | 6.56 | 15.9 | 1.08 | > 10 | 3.14 | 18 | 750 | 47 |  |
| C=CC(=O)Nc1cccc(N2C(=O)N(c3ccc(Oc4ccccc4)cc3)Cc3cnc(Nc4ccc(N5CCN(C)CC5)cc4OC)nc32)c1 | 1.52 | 2.31 | 2.03 | 1.77 | 1.66 | > 10 | 3.57 |  |  |  |  |
| CCC(=O)Nc1cccc(N2C(=O)N(C)Cc3cnc(Nc4ccc(N5CCN(C)CC5)cc4OC)nc32)c1 | > 1000 | > 1000 | > 1000 | > 30 | > 1000 | > 10 | > 1000 |  | > 10000 | > 20000 | Kd [22]: 560 nM; Kd [23]: 1100 nM; Kd [24]: 850 nM; Kd [25]: 1400 nM; Kd [26]: 1600 nM |
| C=CC(=O)Nc1cccc(N2C(=O)N(C)Cc3cnc(Nc4ccc(N5CCN(C)CC5)cc4OC(C)C)nc32)c1 | 8.81 | 13.5 | 39.9 | 11.7 | 13.7 | > 10 | 36.3 | 27 | 2110 | 230 |  |
| C=CC(=O)Nc1cccc(N2C(=O)N(C)Cc3cnc(NC)nc32)c1 | 929 | 837 | > 1000 | > 20 | > 1000 | > 10 | > 1000 | 6920 | > 10000 | 20100 |  |

From ChEMBL document CHEMBL2029259, “Design, synthesis, and biological evaluation of novel conformationally constrained inhibitors targeting epidermal growth factor receptor threonine⁷⁹⁰ → methionine⁷⁹⁰ mutant” (J Med Chem, 2012)
